Experimental data taken from paper PMC3770188 (ACS medicinal chemistry letters, 2013).
Read-outs that look alike come from different tables or passages of the source.

What was measured:
[1] = molecular target: T1, RARβ (Homo sapiens, UniProt P10826); experiment: Transactivation competition assay; assay type: cell-based; settings: HeLa cells, 10^−7M ATRA, increasing concentrations of retinoid, 24 hours
T1 sequence (P10826 1-455): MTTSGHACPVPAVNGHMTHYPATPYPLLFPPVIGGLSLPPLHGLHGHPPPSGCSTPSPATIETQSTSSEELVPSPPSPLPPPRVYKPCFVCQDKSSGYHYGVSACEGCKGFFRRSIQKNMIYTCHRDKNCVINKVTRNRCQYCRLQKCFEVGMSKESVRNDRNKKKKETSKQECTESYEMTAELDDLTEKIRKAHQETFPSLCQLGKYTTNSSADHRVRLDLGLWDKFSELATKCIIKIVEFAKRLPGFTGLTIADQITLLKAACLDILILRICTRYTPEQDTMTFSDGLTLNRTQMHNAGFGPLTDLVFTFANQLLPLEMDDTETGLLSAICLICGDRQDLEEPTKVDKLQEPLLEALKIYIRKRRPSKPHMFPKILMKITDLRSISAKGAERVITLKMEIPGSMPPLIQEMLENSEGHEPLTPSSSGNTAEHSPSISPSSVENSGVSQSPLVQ
In short: (§1)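 HeLa cells were cotransfected with receptor/CAT reporter constructs plus a constant β-galactosidase plasmid as internal control. Cells were incubated with submaximal ATRA (10–7 M) plus increasing concentrations of test compound, and CAT expression was measured after 24 h. Dilution medium without retinoid served as vehicle control and ATRA as positive control.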

[2] = molecular target: T2, RARγ (Homo sapiens, UniProt P13631); experiment: Transactivation competition assay; assay type: cell-based; settings: HeLa cells, 10^−7M ATRA, increasing concentrations of retinoid, 24 hours
T2 sequence (P13631 1-454): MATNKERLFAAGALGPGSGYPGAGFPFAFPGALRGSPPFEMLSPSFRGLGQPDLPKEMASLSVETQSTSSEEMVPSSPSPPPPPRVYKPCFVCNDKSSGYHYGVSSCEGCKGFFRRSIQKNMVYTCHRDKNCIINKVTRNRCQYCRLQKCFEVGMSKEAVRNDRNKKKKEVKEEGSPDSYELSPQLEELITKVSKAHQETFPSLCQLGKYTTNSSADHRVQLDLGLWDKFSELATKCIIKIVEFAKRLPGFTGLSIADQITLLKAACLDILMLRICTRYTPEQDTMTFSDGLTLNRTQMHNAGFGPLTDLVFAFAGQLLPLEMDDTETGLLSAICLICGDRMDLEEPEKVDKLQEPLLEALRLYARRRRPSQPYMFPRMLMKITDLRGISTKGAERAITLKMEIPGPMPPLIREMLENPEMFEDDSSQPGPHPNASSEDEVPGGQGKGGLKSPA
In short: as §1

[3] = tested on: RARs; experiment: Transactivation assay; assay type: cell-based; settings: concomitantly transfected RARs
[4] = tested on: spermatogenesis in mice; experiment: Oral administration, effect on spermatogenesis in mice; assay type: in vivo, CD1 mice; settings: for Morphology of caudal epididymides: oral 10 mg/kg for 7 days; for Morphology of caudal epididymides / Epididymal sperm motility: 1-month post-treatment; for Testicular weight compared with control: oral 2 and 10 mg/kg for 7 days, mean±SD of five mice; for Effect on spermatogenesis (testis morphology): oral 2.0 and 10 mg/kg for 7 days, one-month after dosing; for Epididymal sperm motility: oral, 7 days
In short: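 Male CD1 mice received test compound by oral gavage daily at 2 or 10 mg/kg for 7 days; controls got vehicle alone for 7 days. Body weight was monitored throughout. One month post-treatment, testes were collected and weighed (mean ± SD, five mice per regimen; […] Student's t-test vs age-matched controls). Testes and epididymides were sectioned for histology with tubule staging.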

[5] = tested on: RARs; settings: concomitantly transfected RARs; cited from earlier work
[6] = tested on: spermatogenesis in mice; experiment: IV and IP administration, effect on spermatogenesis in mice; assay type: in vivo, CD1 mice
In short: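 Male CD1 mice dosed daily with test compound at 10 mg/kg by IV (for 3, 6 or 7 days; n = 2 for 6 and 7 days) or IP (7 days), against vehicle-only controls. Testes taken […] were sectioned and examined histologically for spermatid alignment and release in tubules. Reversibility was assessed by testis histology 4 weeks post-treatment.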

[7] = tested on: spermatogenesis in mice; settings: oral, low levels; cited from earlier work

Competition of ATRA-induced CAT expression, RARβ [1]	Competition of ATRA-induced CAT expression, RARγ [2]	Structure (SMILES)	Induction of RARE-CAT reporter expression by compound alone [3]	Morphology of caudal epididymides [4]	Testicular weight compared with control [4]	Effect on spermatogenesis (testis morphology) [4]	Epididymal sperm motility [4]	Induction of RARE-CAT reporter expression by compound alone [5]	Effect on spermatid alignment and sperm release ([6]; IV 10 mg/kg for 6 and 7 days, one-day post-treatment)	Effect on spermatogenesis 4-weeks post-treatment (reversibility) ([6]; IV, 4-weeks post-treatment)	Effect on spermatogenesis in mice [7]	Side-effects in mice [7]
minimal activity	minimal activity	CC1(C)CC=C(c2cnc3ccccc3c2)c2cc(C(=O)Nc3ccc(C(=O)O)cc3)ccc21 [compound 3]	did not, by themselves, induce reporter expression	appeared normal	No significant differences	no effect on spermatogenesis	normal motility					
minimal activity	minimal activity	Cc1ccc(C2=CCC(C)(C)c3ccc(C(=O)Nc4ccc(C(=O)O)cc4)cc32)cc1 [compound 2]		appeared normal	No significant differences	no effect on spermatogenesis	normal motility	did not, by themselves, induce reporter expression	Acute disruptive effects	No effect on spermatogenesis		
		CC1(C)CC=C(c2ccccc2)c2cc(/C=C/c3ccc(C(=O)O)cc3)ccc21 [compound 1]									inhibited spermatogenesis	without any observable side-effects
